Columns and labels:
Assay type in all cases: functional
[1] = tested on: Mus musculus; test: Compound (20 mg/kg) was evaluated for the antinociceptive response after intravenous administration using hot-plat test (55+/-1 degree Celsius) in mice(for jump latency time) at the dose of 0.57*10e-6 mol/mouse
Summary of the method: (§1)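 Mice on a hot plate held at 55 ± 0.5 °C inside a glass cylinder, tested 15 min after iv dosing. Read-out was latency to jump, with a 240 s cutoff. % analgesia = (test − control latency)/(cutoff − control latency) × 100. Groups compared by ANOVA followed by Dunnett's t test.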

[2] = tested on: Mus musculus; test: Compound (20 mg/kg) was evaluated for the percentage of analgesic effect in mice at the time of 15 min after intravenous administration of dose 0.57*10e-6 mol/mouse; summary of the method: as §1
[3] = tested on: Mus musculus; test: Compound was evaluated for the antinociceptive response after intravenous administration using hot-plat test (55+/-1 degree Celsius) in mice (for jump latency time) at the dose of 10 mg/kg; summary of the method: as §1
[4] = tested on: Mus musculus; test: Compound was evaluated for the antinociceptive response after intravenous administration using hot-plat test (55+/-1 degree Celsius) in mice (for jump latency time) at the dose of 5 mg/kg; summary of the method: as §1
[5] = tested on: Mus musculus; test: Compound was evaluated for the antinociceptive response after intravenous administration using hot-plat test (55+/-1 degree Celsius) in mice (for jump latency time) at the dose of 0 mg/kg; summary of the method: as §1
[6] = tested on: Mus musculus; test: Compound was evaluated for the percentage of analgesic effect in mice at the time of 15 min after intravenous administration of dose 10 mg/kg; summary of the method: as §1
[7] = tested on: Mus musculus; test: Compound was evaluated for the antinociceptive response after intravenous administration using hot-plat test (55+/-1 degree Celsius) in mice (for jump latency time) at the dose of 1 mg/kg; summary of the method: as §1
[8] = tested on: Mus musculus; test: Compound was evaluated for the percentage of analgesic effect in mice at the time of 15 min after intravenous administration of dose 5 mg/kg; summary of the method: as §1
[9] = tested on: Mus musculus; test: Compound was evaluated for the percentage of analgesic effect in mice at the time of 15 min after intravenous administration of dose 1 mg/kg; summary of the method: as §1
[10] = tested on: Mus musculus; test: Compound was evaluated for the antinociceptive response after intravenous administration using hot-plat test (55+/-1 degree Celsius) in mice (for jump latency time) at the dose of 0.75*10e-6 mol/mice and 0.46*10e-6 mol/mice respectively; summary of the method: as §1
[11] = tested on: Mus musculus; test: Compound was evaluated for the percentage of analgesic effect in mice at the time of 15 min after intravenous administration of dose 0.75*10e-6 mol/mice and 0.46*10e-6 mol/mice respectively; summary of the method: as §1

Row | SMILES | Jump latency time [3] | Jump latency time [4] | Jump latency time [5] | Analgesia [6] | further results
1 | CSCCC(N)CSSCC(Cc1ccccc1)C(=O)NC(Cc1ccccc1)C(=O)OCc1ccccc1 (stereo not given) |  |  |  |  | Jump latency time [1]: 236 s; Analgesia [2]: 92.1%
2 | N[C@H](CSC(=O)CCC(=O)SCC(Cc1ccccc1)C(=O)NCC(=O)OCc1ccccc1)Cc1ccccc1 (stereo not given in full) | 71.7 s | 46.5 s | 48.7 s | 12% | 
3 | CC(=O)SCC(Cc1ccccc1)C(=O)NCC(=O)SC[C@@H](N)Cc1ccccc1 (stereo not given in full) | 143 s | 80.4 s | 56.7 s | 63% | Jump latency time [7]: 74.1 s; Analgesia [8]: 13%; Analgesia [9]: 9%
4 | CSCCC(N)CSSCC(N)CCSC.O=C(NC(Cc1ccccc1)C(=O)OCc1ccccc1)C(CSSCC(Cc1ccccc1)C(=O)NC(Cc1ccccc1)C(=O)OCc1ccccc1)Cc1ccccc1 (stereo not given) |  |  |  |  | Jump latency time [10]: 126 s; Analgesia [11]: 32.2%
